aSyn 5UTR inh – MLPCN primary screen, SNCA 5' untranslated region. alpha-synuclein 5'UTR reporter, inhibitor activity. inhibition, % (tested at 7.5 µM). hit rate 0.82% among 300,000; in the data active = inhibition above about 60%; inconclusive = no clear call, values can overlap the other calls;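 note: H4 neuroglioblastoma cells stably carrying SNCA 5'UTR luciferase fusion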
697 NFkB inh – lowers PMA/ionomycin-induced NF-kB signal in 697 B cells; 697 B-cell NF-kB luciferase reporter, 16 h; inhibition, % at 4 µM; hit rate 0.33% among 330,000; AID 435022; in the data active = inhibition above about 35%
Jurkat NFkB inh – inhibitors of the PMA/ionomycin-induced NF-kB reporter in Jurkat cells; PMA/ionomycin-induced NF-kB luciferase reporter, luminescence; inhibition, % at 4 µM; hit rate 0.53% among 330,000; AID 435003; in the data active = inhibition above about 50%
Hep lipid drop – modulators of hepatic lipid droplet formation | inhibition, % at 6.5 µM | AML12 mouse hepatocytes, oleate lipid droplets, BODIPY imaging | AID 1656 | hit rate 0.4% among 240,000;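 active = lipid droplet intensity inhibited by at least 50%, with more than 500 cells counted; inconclusive = wells with under 300 cells, treated as cytotoxic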
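System: AML12 hepatocytes (mouse). Probe or stimulus: oleic acid at 100 µM to induce lipid droplet formation. Times: overnight treatment with compound plus oleate. Detection: Image-based BODIPY and DAPI two-channel analysis. Evaluation: percent inhibition of filter-corrected integrated lipid droplet intensity per well.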
TAG inh – reduces triacylglycerol accumulation in H9c2 cells; inhibition, % at 12.5 µM; Nile Red lipid (TAG) fluorescence; cells loaded with 200 µM oleic acid; hit rate 0.66% among 230,000;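 active = pattern-corrected inhibition of lipid staining of at least 50% with the nuclear-stain viability signal not falling by more than 50%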
APP 5UTR inh – APP translation inhibition; hit rate 0.82% among 190,000; SH-SY5Y APP 5'UTR-luciferase reporter, luminescence; inhibition, % at 2 µM;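 active = inhibition above a set limit, derived from the sample mean plus 3 SD, cut at about 45% in these data; inconclusive = one replicate passes the limit while the other fails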
697 NFkB conf – lowers PMA/ionomycin-induced NF-kB signal in 697 B cells; shares compounds with 697 NFkB inh; 697 B-cell NF-kB luciferase, 16 h; inhibition, % at 4 µM; hit rate 35% among 2,000; AID 449746; in the data active = inhibition mostly above about 28%, no sharp cut-off; inactive = mostly below about 22%
Hits are given with their value; - = inactive; ? = inconclusive; . = no result given. Sampled rows, rich in hits. Any-hit rate of the full collection: about 1.9%.

SMILES	aSyn 5UTR inh	697 NFkB inh	Jurkat NFkB inh	Hep lipid drop	TAG inh	APP 5UTR inh	697 NFkB conf
Cc1ccccc1C(=O)Nc1nnc(SCC(=O)NCc2ccco2)s1	-	-	-	-	-	.	.
Cc1nc2cc(-c3cccc(F)c3)nn2c(C)c1CCC(=O)NC(C)CCc1ccco1 (stereo unspecified)	-	41.8	-	.	-	-	37.2
CCOC(=O)C1CCN(S(=O)(=O)c2cccc3nonc23)CC1	-	-	-	-	-	-	.
Cn1c(SCc2cccc(C#N)c2)nc2ccccc2c1=O	-	-	-	-	.	.	.
CCOC(=O)c1c(C)c(C(=O)Nc2ccc3c(c2)OCO3)c(C)n1C	-	-	-	.	.	-	.
COc1ccc(OCc2cccc(C(=O)Nc3cc(C)on3)c2)cc1	66.5	90.8	-	-	.	-	77.2
COc1ccc(-c2cc(-c3ccccc3)c(C#N)c(S(C)=O)n2)cc1 (stereo unspecified)	-	37	-	-	-	.	-
COc1ccc(OCc2cccc(C(=O)Nn3cc([N+](=O)[O-])cn3)c2)cc1	-	92.7	-	-	.	-	83.2
CC1CC(C)(C)NC(=S)N1CC(=O)NCc1ccc2c(c1)OCO2 (stereo unspecified)	-	-	-	-	-	-	.
CCCCN(C)C(=O)c1sc(=O)n(Cc2ccccc2C#N)c1C	.	.	.	.	-	.	.
CC(=Nc1ccccc1)C1=C(O)C(Cc2cccc(F)c2)NC1=O (stereo unspecified)	.	.	.	.	-	.	.
CCN(Cc1ccccc1)S(=O)(=O)c1ccc(C(=O)N2CCN(c3nc4ccccc4s3)CC2)cc1	-	-	-	-	.	-	.
CC(C)Cn1c(N)c(C=O)c(=O)[nH]c1=O	-	-	-	-	-	-	.
O=C(O)CC(Cc1ccc(Cl)cc1)C(=O)NCc1ccccc1 (stereo unspecified)	-	-	-	-	.	-	.
CC(=O)N1CCN(C(=O)c2cccc(S(=O)(=O)N3c4ccccc4CC3C)c2)CC1 (stereo unspecified)	.	-	-	.	-	.	.
Cc1ccc(S(=O)(=O)NN=C2C(=O)C3CCC2C3Cl)cc1 (stereo unspecified)	.	.	.	.	-	.	.
COc1cc(/C(C)=N\NC(N)=S)cc(OC)c1OC	-	40	-	-	.	-	41
Cc1ccn2c(=O)nc(SCC(=O)c3ccccc3)nc2c1	-	-	-	.	-	.	.
CC(=O)/C(=N\Nc1ccccc1)Sc1nncn1C	-	-	-	-	.	-	.
Cc1cc(=O)[nH]c(N/N=C/c2c(C)nn(-c3ccccc3)c2Cl)n1	-	-	-	-	-	.	.
COc1ccc2c(COC(=O)[C@@H]3CCCN3S(=O)(=O)c3ccc(Cl)cc3)cc(=O)oc2c1	.	-	-	.	-	.	.
COc1ccccc1N(/N=C1\Sc2ccccc2C1=O)C(C)=O	-	-	-	-	69	.	-
O=C(NCCCN1CCOCC1)C(=O)N/N=C/c1cccc2ccccc12	-	40	-	-	-	.	38
CC(=O)Nc1cccc(-c2ccnc3c2CC(C(=O)NCc2ccco2)O3)c1 (stereo unspecified)	.	.	.	.	-	.	.
Cc1ccc(NC(=S)N2CCCCC2)cc1C	-	-	-	-	-	.	.
SMILES	aSyn 5UTR inh	697 NFkB inh	Jurkat NFkB inh	Hep lipid drop	TAG inh	APP 5UTR inh	697 NFkB conf
C[C@H]1C=CC(=O)O[C@H]1c1ccccc1	-	46	-	.	-	.	-
Cc1cc(C(=O)N/N=C/c2cccs2)n[nH]1	-	-	-	-	.	-	.
C[C@H](CO)N1C[C@H](C)[C@@H](CN(C)Cc2ccccn2)Oc2ncc(-c3ccccc3)cc2C1=O	.	.	.	.	-	.	.
COc1ccc(/C=C/C(=O)c2ccc3c(c2)OCO3)cc1OC	.	-	-	.	-	.	.
O=C(CCl)N1CCN(S(=O)(=O)c2ccc3c(c2)CCC3)CC1	.	38	-	.	-	.	38
CNc1snc(C)c1C(=O)OC(C)C(=O)Nc1ccc(F)cc1 (stereo unspecified)	.	-	-	.	-	.	.
COc1ccc(OCc2cccc(C(=O)NN)c2)cc1	67.4	67.8	-	-	.	-	29.0
COc1ccc2[nH]c3c(c2c1)CCN1C(=O)C(CC(=O)NCc2cccc(C(F)(F)F)c2)C[C@H](C(=O)N(C(C)C)C(C)C)[C@@]31C (stereo partly specified)	.	35.1	.	.	-	.	-
CCCn1c(N)c(C(=O)CSc2n[nH]c(-c3ccc(C)cc3)n2)c(=O)[nH]c1=O	-	-	-	.	-	.	.
COc1ccc2sc(NC(=O)c3ccco3)nc2c1	-	-	-	.	.	-	-
CC1(C(=O)NS(=O)(=O)c2cccc(C#N)c2)CCN1C(=O)c1ccc(C2CCCCC2)cc1 (stereo unspecified)	.	.	.	.	-	.	.
COc1ccc(S(=O)(=O)Nc2cc3c4c(c2)CCN4C(=O)CC3)cc1OC	-	-	-	.	-	.	.
Cc1ccc(C)c(NC(=S)NC(NC(=O)N(C)C)C(Cl)(Cl)Cl)c1 (stereo unspecified)	-	-	-	-	.	-	.
Cn1ncc2c(Nc3ccc(-c4ccccc4)cc3)ncnc21	-	-	-	-	.	-	-
Cc1ccccc1/C=N/Nc1nc2ccccc2[nH]1	-	-	-	-	-	-	.
COc1cc(OC)cc(-c2cc3ccc(OC)cc3cn2)c1	.	-	-	.	-	.	.
O=C(CSCCO)Nc1ccc(C23CC4CC(CC(C4)C2)C3)cc1	-	57	-	-	-	-	66
COc1ccccc1C(CCNCc1ccccc1)c1ccc(OC(C)C)cc1 (stereo unspecified)	-	-	-	-	.	.	.
Cc1ccc(S(=O)(=O)N2CCN(Cc3cc(C(C)(C)C)ccc3O)CC2)cc1	-	-	-	-	-	.	.
C#CCn1c(S(=O)(=O)Cc2ccc(F)cc2)nc(-c2ccccc2)c1-c1ccccc1	-	-	-	-	.	-	-
Cc1ccc(N=C(NO)c2nonc2N)cc1	-	-	-	-	.	-	.
CC(=O)Nc1ccc2[nH]c(C)c(CC=C(Cl)Cl)c(=O)c2c1	-	42	-	-	-	-	-
CC(C)N1CCc2c(sc(N)c2C#N)C1	-	-	-	.	.	.	.
Cc1cccc(C(=O)Nc2cccc(C(=O)Nc3cc(C)ccn3)c2)c1	-	-	-	-	-	.	.
O=C1N/C(=C\c2ccc(O)cc2)C(=O)c2ccccc21	-	44.6	-	.	.	-	-
SMILES	aSyn 5UTR inh	697 NFkB inh	Jurkat NFkB inh	Hep lipid drop	TAG inh	APP 5UTR inh	697 NFkB conf
CCc1c(C#N)c(SCCC(=O)Nc2ccc(F)cc2)nc2c1C(=O)CC(C)(C)C2	-	-	-	-	.	-	.
Cn1c(C(=O)NCC2CCCO2)cc2oc3ccccc3c21 (stereo unspecified)	-	-	-	-	-	-	.
CNc1c(NS(=O)(=O)c2cc(Cl)ccc2OC)c(=O)oc2ccccc12	-	-	-	-	.	.	.
Cc1cc(=O)[nH]c(SCC(=O)NCCC2=CCCCC2)n1	-	-	-	-	-	-	.
CC1CCN(C(=O)COC(=O)c2cccc(S(=O)(=O)N3CCOCC3)c2)CC1	.	.	.	.	-	.	.
COC(=O)[C@H](C)NC(=O)Nc1cc(OC)ccc1OC	-	-	-	-	.	-	.
Cc1cc(C(O)c2ncc(-c3cccc4ccccc34)[nH]2)ccc1F (stereo unspecified)	.	.	.	.	-	.	.
CCOc1ccc(N/C=C/C(=O)c2ccccc2)c([N+](=O)[O-])c1	87	-	-	-	.	-	-

Screening data from PubChem.
